Variants at the floor of the assay were thinned out.
B1: tRNA (parent)
chain: GUUCCGUUGGCGUAAUGGUAACGCGUCUCCCUCCUAAGGAGAAGACUGCGGGUUCGAGUCCCGUACGGAACG

Variants of: B1
Assay: yeast fitness relative to wild type (ratio to wild type); higher = fitter; tRNA-Arg(CCU), competitive growth, 37 C, YPD
In short: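 Start and end populations of a pooled competition were compared by 100-nucleotide paired-end sequencing of gene amplicons. The Saccharomyces cerevisiae strains carried tRNA-Arg(CCU) gene variants at the native genomic locus, synthesised with a 3% per-site mutation rate at 69 sites, and competed in YPD at 37°C for 24 hours in six parallel replicates. Darwinian fitness relative to wild type was based on the change in genotype frequencies. Genotypes required ≥ 100 starting reads, and estimates < 0.5 were set to 0.5.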

| Variant | yeast fitness |
| --- | --- |
| G6A G50A C66A | ≤ 0.5 |
| G6A G44A C46A G52A A65U | ≤ 0.5 |
| G6A C30A G39A U47A G63C | ≤ 0.5 |
| G6C | 1 |
| G6A C34G U59A | 0.547 |
| G6A C33U G56C C60U | ≤ 0.5 |
| G6A U16A A36C | ≤ 0.5 |
| G6A C11A A37G G68C | 0.562 |
| G6A G9C C31U C62U G68C | ≤ 0.5 |
| G6A U19A G23A | 0.603 |
| G6A U64A | 0.71 |
| G6A C31G C34G A43U G68C A69G | ≤ 0.5 |
| G6A C61U G63C | ≤ 0.5 |
| G6A C27G A36C A42C A57U U64A A70C | ≤ 0.5 |
| G6A G9C G68C | ≤ 0.5 |
| G6A C24A C27U C29G G44C G68C | ≤ 0.5 |
| G6A C27U A69U | 0.695 |
| G6A G9U | 0.774 |
| G6A G9A | 0.969 |
| G6A U54G A65U | ≤ 0.5 |
| G6A G18C A21C C33A G56A | ≤ 0.5 |

| Variant | yeast fitness |
| --- | --- |
| G6A G39C U64C | 0.605 |
| G6A G51C A57G C61U A65C | ≤ 0.5 |
| G6A G9C C27A C31A | ≤ 0.5 |
| G6C A21G U32C G48A | 0.716 |
| G6A C33G C34G A69U | ≤ 0.5 |
| G6A U19C G41C | 0.67 |
| G6A U7G U26C G52A C55U | ≤ 0.5 |
| G6A C24U U59C A69C | ≤ 0.5 |
| G6A C31G A65G | 0.547 |
| G6A C34A U47G C49G C60G | ≤ 0.5 |
| G6A G39A U53A | ≤ 0.5 |
| G6A C29A A37U G67C | ≤ 0.5 |
| G6A G10A G39C A70C | ≤ 0.5 |
| G6A C24U A37G C61G C66U A69U | ≤ 0.5 |
| G6A U8C | 0.792 |
| G6A U35G A42G G56C | ≤ 0.5 |
| G6A U16A A36C A37G G56C | ≤ 0.5 |
| G6A G25C C34U C46A | ≤ 0.5 |
| G6A U35A C62A C66G | 0.694 |
| G6A C33U G50A G52C A65C | ≤ 0.5 |
| G6A U13G C27U C30A G44C C46U | ≤ 0.5 |

| Variant | yeast fitness |
| --- | --- |
| G6A C62G | 0.827 |
| G6A G41C C55G | 0.529 |
| G6A G67U | 0.814 |
| G6A G67C | 0.963 |
| G6A C31A G51C C55G A57U C66U | ≤ 0.5 |
| G6A G23C A37U A57G A65C | ≤ 0.5 |
| G6A C11A C46G | ≤ 0.5 |
| G6C A14G A20C | 0.501 |
| G6A G23C G68A | ≤ 0.5 |
| G6C A15G G51A C66U A69C | ≤ 0.5 |
| G6A C11A C61A | ≤ 0.5 |
| G6A C49U G58A A69C | 0.605 |
| G6A U13A A14G A42U G48C G67C | ≤ 0.5 |
| G6C A20C U35C A40G A42U G58A G63A G67A | ≤ 0.5 |
| G6A C31G A70C | 0.553 |
| G6A U13G C22A U26A C29G C34G G50C | ≤ 0.5 |
| G6A U19G G52A | 0.606 |
| G6A C30G G67C | ≤ 0.5 |
| G6A U47A C61U | 0.57 |
| G6A G9A C29U C46U G67C | ≤ 0.5 |
| G6A C22G U53A | ≤ 0.5 |

| Variant | yeast fitness |
| --- | --- |
| G6C A20G C22U | ≤ 0.5 |
| G6A U28C A45G | 0.781 |
| G6C A21U | 0.673 |
| G6A C11A U47C | ≤ 0.5 |
| G6A C11U A69U | 0.707 |
| G6A G41C | 0.863 |
| G6A U32A A37U A43C G48C | ≤ 0.5 |
| G6A U26C G44C | ≤ 0.5 |
| G6A G68A | 0.896 |
| G6A G68U | 0.934 |
| G6A G63C | 0.727 |
| G6A C34G G68A | 0.556 |
| G6A U35G A43C G51A | ≤ 0.5 |
| G6A C11G C61G | ≤ 0.5 |
| G6A G23A C27U C60G G67A | ≤ 0.5 |
| G6A C49U G58A | 0.654 |
| G6A G38A | 0.812 |
| G6A G38C | 0.808 |
| G6A G12A G23C C49G U53G A57G | ≤ 0.5 |
| G6A C22U C30G A36G | 0.621 |

From the RNAGym collection of RNA variant scans (doi:10.1126/science.aae0568)
